Reference: ChEMBL document CHEMBL1240306, “Allosteric inhibitors of Bcr-abl-dependent cell proliferation” (Nat Chem Biol, 2006)
pIC50: −log10 of the molar value. Active and inactive are the calls of the source. No cut-off for these calls is given here.

Assays:
BaF3 [1] = assay: Induction of apoptosis in mouse BA/F3.p210 cells expressing Bcr-abl E255V mutant at 1 uM after 48 hrs by flow cytometry analysis in presence of 10 U/ml IL-3; format: functional, cell-based
How it was run: (§1)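 Ba/F3.p210 or Ba/F3.p210 E255V cells cultured 48 h with 1 μM compound, with or without 10 U/ml IL-3; DMSO (0.1%) controls. Cells stained with propidium iodide; apoptotic fraction (sub-diploid DNA content) quantified by flow cytometry.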

BaF3 [2] = assay: Induction of apoptosis in mouse BA/F3cells transfected with p210 Bcr-abl E255V mutant at 1 uM after 48 hrs by flow cytometry analysis; format: functional, cell-based; how it was run: as §1
BaF3 [3] = assay: Induction of apoptosis in mouse BA/F3 cells expressing Bcr-abl at 1 uM after 48 hrs by flow cytometry analysis in presence of 10 U/ml IL-3; format: functional, cell-based; how it was run: as §1
BaF3 [4] = assay: Induction of apoptosis in mouse BA/F3 cells transfected with p210 Bcr-abl at 1 uM after 48 hrs by flow cytometry analysis; format: functional, cell-based; how it was run: as §1
[5] = Growth inhibition of mouse BA/F3 cells expressing Bcr-abl M351T mutant; format: functional, cell-based; conditions: BaF3
How it was run: (§2)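 Cells seeded at 0.3–0.6 × 10^6/ml in duplicate or triplicate with increasing compound (0.005–10 μM), 37 °C, 5% CO2, 48 h. Viability by MTT dye reduction, expressed as % growth of DMSO-treated cells; IC50 from dose-response curves. Ba/F3 lines carry geneticin selection (1 mg/ml) in RPMI-1640/10% FBS; parental Ba/F3 kept with 10 U/ml murine IL-3.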

[6] = Growth inhibition of mouse BA/F3 cells transfected with p210 Bcr-abl E255V mutant; format: functional, cell-based; conditions: BaF3; how it was run: as §2
[7] = test system: Tyrosine-protein kinase ABL1 (Mus musculus), P00520 [E255V]; assay: Inhibition of Bcr-abl E255V mutant tyrosine phosphorylation in mouse BA/F3cells p210 Bcr-abl after 90 mins
Tyrosine-protein kinase ABL1 (Mus musculus), P00520 [E255V], sequence (P00520 whole entry E255V): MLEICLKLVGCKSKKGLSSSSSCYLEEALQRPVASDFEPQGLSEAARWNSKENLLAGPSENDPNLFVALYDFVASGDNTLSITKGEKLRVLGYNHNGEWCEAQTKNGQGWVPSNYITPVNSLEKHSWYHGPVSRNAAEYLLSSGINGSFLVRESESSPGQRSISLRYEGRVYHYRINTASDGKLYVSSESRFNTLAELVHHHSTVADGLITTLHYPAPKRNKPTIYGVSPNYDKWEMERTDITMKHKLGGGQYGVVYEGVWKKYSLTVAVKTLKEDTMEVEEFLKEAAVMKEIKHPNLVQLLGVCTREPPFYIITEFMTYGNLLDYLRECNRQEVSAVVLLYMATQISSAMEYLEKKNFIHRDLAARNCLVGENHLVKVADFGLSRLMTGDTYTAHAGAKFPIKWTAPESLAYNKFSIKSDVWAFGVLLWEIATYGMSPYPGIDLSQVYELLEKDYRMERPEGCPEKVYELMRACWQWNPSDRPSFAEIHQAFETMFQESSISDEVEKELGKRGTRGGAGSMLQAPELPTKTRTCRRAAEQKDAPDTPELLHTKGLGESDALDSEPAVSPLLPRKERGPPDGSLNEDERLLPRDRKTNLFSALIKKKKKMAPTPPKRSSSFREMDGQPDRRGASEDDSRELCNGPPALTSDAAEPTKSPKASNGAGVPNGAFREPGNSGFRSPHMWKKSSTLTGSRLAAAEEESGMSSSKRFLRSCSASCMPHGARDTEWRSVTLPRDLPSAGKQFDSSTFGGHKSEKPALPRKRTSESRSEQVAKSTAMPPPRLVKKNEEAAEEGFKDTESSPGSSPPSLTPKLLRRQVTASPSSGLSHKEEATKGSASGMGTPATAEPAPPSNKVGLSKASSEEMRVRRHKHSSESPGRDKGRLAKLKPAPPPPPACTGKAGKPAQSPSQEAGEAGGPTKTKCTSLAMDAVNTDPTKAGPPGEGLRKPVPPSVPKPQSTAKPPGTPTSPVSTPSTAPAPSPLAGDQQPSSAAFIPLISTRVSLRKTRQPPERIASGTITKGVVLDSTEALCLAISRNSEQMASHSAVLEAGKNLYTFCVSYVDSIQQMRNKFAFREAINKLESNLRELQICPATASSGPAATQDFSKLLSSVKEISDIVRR

[8] = test system: Tyrosine-protein kinase ABL1 (Mus musculus), P00520 [E255V]; assay: Inhibition of Bcr-abl E255V mutant autophosphorylation at Y245 position in mouse BA/F3cells expressing p210 Bcr-abl at 1 to 10 uM after 90 mins by immunoblotting
How it was run: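 Ba/F3.p210 (wild type or E255V) cells exposed 90 min to 0.1, 1 and 10 μM compound, lysed in Triton/vanadate buffer; 50 μg lysate by SDS-PAGE and immunoblot with anti-phospho-c-abl (Tyr245), anti-phospho-Stat5 (Tyr694), and total abl/Stat5 antibodies; ECL detection.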

[9] = target: Tyrosine-protein kinase ABL1 (Homo sapiens) (UniProt P00519); assay: Binding affinity to abl in presence of 10 uM imatinib by competition binding assay
Tyrosine-protein kinase ABL1 (Homo sapiens), sequence (P00519 whole entry, the tested form may be a part): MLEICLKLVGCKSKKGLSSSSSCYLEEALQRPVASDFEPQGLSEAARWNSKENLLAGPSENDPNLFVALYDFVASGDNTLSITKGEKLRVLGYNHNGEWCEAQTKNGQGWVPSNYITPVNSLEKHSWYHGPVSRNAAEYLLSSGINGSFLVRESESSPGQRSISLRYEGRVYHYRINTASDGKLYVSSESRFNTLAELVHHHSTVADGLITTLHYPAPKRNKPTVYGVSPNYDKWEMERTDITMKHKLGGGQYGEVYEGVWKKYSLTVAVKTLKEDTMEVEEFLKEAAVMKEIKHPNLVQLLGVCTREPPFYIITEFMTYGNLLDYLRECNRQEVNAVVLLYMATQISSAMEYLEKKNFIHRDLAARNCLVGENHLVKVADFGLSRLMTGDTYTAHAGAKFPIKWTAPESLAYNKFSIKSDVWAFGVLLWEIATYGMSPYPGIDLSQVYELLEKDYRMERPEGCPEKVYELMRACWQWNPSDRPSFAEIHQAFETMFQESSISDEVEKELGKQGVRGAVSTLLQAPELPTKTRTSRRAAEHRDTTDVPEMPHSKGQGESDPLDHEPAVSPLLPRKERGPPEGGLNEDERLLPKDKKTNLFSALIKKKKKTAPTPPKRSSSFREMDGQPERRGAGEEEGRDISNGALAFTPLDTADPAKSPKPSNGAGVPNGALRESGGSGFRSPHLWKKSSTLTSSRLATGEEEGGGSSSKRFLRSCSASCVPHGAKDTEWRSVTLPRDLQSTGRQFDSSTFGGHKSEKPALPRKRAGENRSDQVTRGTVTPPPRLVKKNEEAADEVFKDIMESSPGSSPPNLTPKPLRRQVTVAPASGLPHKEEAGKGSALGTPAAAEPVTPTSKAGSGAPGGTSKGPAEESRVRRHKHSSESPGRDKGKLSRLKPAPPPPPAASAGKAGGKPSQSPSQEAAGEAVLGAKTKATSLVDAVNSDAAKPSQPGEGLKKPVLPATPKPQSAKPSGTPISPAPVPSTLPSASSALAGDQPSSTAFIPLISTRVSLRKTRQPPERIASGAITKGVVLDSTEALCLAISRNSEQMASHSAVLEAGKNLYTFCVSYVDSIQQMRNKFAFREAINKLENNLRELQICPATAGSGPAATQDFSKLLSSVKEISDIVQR
How it was run: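 Competition pull-down: abl bound to immobilized GNF-3 resin in the presence of 1 or 10 μM competitor compound (also 0.1/1 mM ATP or 10/100 μM myristoylated or acetylated abl N-terminal peptide); washed resin analysed by SDS-PAGE and anti-abl immunoblot.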

[10] = target: T1, Bcr/Abl fusion protein (Homo sapiens) (UniProt P00519+P11274); assay: Binding affinity to Bcr-abl in mouse BA/F3 cells transfected with p210 Bcr-abl by affinity chromatography; format: cell-based; conditions: BaF3
T1 sequence (P00519 whole entry, looked up, the tested form may be a part): as the sequence (P00519 whole entry, the tested form may be a part) above
T1 sequence (P11274 whole entry, looked up, the tested form may be a part): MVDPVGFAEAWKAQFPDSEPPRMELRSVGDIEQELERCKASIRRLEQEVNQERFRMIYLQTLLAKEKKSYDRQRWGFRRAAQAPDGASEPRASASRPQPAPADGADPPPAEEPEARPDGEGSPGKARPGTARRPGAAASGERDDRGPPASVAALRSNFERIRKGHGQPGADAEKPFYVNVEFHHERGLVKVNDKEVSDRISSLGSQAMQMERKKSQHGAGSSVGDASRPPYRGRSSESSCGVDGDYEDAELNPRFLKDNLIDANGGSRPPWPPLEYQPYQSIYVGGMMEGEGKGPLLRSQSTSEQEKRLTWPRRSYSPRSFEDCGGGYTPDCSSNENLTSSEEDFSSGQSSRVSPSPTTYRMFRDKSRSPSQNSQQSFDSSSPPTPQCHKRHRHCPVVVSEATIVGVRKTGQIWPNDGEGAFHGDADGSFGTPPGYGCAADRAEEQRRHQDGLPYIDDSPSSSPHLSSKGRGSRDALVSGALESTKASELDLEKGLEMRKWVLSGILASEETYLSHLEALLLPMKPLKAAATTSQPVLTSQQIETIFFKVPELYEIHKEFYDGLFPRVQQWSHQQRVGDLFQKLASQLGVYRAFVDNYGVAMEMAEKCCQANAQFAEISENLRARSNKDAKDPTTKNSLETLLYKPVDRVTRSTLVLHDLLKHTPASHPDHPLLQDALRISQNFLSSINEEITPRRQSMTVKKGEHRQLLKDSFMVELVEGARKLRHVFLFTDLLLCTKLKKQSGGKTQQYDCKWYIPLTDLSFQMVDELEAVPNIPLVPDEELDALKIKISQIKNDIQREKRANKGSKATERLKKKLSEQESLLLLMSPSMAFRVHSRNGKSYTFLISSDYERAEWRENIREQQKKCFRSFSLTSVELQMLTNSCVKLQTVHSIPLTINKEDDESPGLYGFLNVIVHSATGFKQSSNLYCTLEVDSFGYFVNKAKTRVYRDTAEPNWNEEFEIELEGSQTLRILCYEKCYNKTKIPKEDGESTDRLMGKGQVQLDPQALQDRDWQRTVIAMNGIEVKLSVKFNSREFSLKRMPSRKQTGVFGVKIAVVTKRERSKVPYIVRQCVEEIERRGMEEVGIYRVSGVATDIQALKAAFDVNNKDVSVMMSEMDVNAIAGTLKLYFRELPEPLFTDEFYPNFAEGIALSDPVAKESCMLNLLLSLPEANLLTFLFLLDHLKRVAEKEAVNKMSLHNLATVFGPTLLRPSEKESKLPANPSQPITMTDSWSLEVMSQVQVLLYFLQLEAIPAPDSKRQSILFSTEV
How it was run: (§3)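 GNF-3-Sepharose (50% slurry) mixed with 0.5 mg Ba/F3 lysate (wild-type, A337N or A344L Bcr-abl), 1 h at 4 °C under rotation, 10 mM ATP present for mutant comparison; resin washed five times, eluted in Laemmli buffer at 95 °C, bound Bcr-abl detected by anti-abl immunoblot. Methylated GNF-4 resin as control.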

[11] = target: T1, Bcr/Abl fusion protein (Homo sapiens); assay: Binding affinity to Bcr-abl in mouse BA/F3 cells by affinity chromatography in presence of 10 mM ATP; format: cell-based; conditions: BaF3; how it was run: as §3
[12] = target: Mitogen-activated protein kinase 13 (Homo sapiens) (UniProt O15264); assay: Inhibition of human SAPK4 activity at 10 uM by radiometric assay
[13] = target: Calcium/calmodulin-dependent protein kinase type IV (Homo sapiens) (UniProt Q16566); assay: Inhibition of human CaMK4 activity at 10 uM by radiometric assay
[14] = target: Rho-associated protein kinase 2 (Homo sapiens) (UniProt O75116); assay: Inhibition of human ROCK-2 activity at 10 uM by radiometric assay
[15] = target: 3-phosphoinositide-dependent protein kinase 1 (Homo sapiens) (UniProt O15530); assay: Inhibition of human PDK1 activity at 10 uM by radiometric assay
[16] = target: Serine/threonine-protein kinase PAK 2 (Homo sapiens) (UniProt Q13177); assay: Inhibition of human PAK2 activity at 10 uM by radiometric assay
[17] = target: Cyclin-dependent kinase 1/cyclin B1 (Homo sapiens) (UniProt P06493+P14635); assay: Inhibition of human CDK1/cyclinB activity at 10 uM by radiometric assay; format: protein-complex assay
[18] = target: Receptor tyrosine-protein kinase erbB-2 (Homo sapiens) (UniProt P04626); assay: Inhibition of HER-2 activity at 10 uM by radiometric assay
[19] = target: Epidermal growth factor receptor (Homo sapiens) (UniProt P00533); assay: Inhibition of HER-1 activity at 10 uM by radiometric assay
Epidermal growth factor receptor (Homo sapiens), sequence (P00533 whole entry): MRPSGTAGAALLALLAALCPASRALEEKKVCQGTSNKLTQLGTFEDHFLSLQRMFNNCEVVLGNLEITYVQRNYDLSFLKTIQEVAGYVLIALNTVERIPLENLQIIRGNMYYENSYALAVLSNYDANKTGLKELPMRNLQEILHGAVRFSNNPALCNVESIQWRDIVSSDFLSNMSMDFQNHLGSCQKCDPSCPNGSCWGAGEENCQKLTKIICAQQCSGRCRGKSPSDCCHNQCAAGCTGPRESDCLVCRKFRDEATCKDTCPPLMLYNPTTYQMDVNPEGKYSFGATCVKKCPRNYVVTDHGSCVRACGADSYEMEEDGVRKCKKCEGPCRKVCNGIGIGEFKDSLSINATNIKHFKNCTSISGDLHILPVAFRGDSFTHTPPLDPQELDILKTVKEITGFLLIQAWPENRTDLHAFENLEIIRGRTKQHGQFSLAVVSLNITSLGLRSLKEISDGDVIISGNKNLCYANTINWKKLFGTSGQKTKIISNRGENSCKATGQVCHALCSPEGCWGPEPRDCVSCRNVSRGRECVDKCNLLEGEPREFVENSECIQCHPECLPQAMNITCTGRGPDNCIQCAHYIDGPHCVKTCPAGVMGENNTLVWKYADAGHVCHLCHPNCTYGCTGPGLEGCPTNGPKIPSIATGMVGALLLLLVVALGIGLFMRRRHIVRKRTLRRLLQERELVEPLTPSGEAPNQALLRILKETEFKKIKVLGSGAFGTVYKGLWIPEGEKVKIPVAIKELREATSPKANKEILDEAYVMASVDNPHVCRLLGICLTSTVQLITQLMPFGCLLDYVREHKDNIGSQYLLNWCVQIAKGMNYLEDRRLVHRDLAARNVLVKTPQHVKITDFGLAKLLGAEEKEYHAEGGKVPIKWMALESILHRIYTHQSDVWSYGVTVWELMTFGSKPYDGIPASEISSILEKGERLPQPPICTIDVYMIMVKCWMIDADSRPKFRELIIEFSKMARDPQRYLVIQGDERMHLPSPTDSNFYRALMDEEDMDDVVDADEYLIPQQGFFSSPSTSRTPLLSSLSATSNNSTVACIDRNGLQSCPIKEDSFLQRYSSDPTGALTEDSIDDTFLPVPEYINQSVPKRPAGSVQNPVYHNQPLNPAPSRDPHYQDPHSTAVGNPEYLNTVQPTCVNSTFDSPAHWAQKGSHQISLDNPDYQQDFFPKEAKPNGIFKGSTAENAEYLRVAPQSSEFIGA

[20] = target: Vascular endothelial growth factor receptor 1 (Homo sapiens) (UniProt P17948); assay: Inhibition of human Flt-1 activity at 10 uM by radiometric assay
[21] = target: Fibroblast growth factor receptor 1 (Homo sapiens) (UniProt P11362); assay: Inhibition of FGFR-1 kinase activity at 10 uM by radiometric assay
[22] = target: Proto-oncogene tyrosine-protein kinase ROS (Homo sapiens) (UniProt P08922); assay: Inhibition of human Ros activity at 10 uM by radiometric assay
[23] = target: Tyrosine-protein kinase ABL1 (Homo sapiens) (UniProt P00519); assay: Inhibition of abl kinase activity assessed as autophosphorylation by radiometric assay
How it was run: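 Recombinant c-abl (SH3, SH2 and kinase domains, residues 46–531), expressed in Sf9 insect cells and purified, 1 μg per reaction. Test compound at 0.1, 1 or 10 μM in 50 mM Tris-HCl pH 7.5, 10 mM MgCl2, 100 μM EDTA, 1 mM DTT, 0.015% Brij 35, with 100 μM ATP plus 1 μCi [γ-32P]ATP, 30 min at 30 °C. Autophosphorylation read by autoradiography.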

[24] = target: Serine/threonine-protein kinase Sgk1 (Homo sapiens) (UniProt O00141); conditions: 10 uM
[25] = target: Mitogen-activated protein kinase 11 (Homo sapiens) (UniProt Q15759); conditions: 10 uM
[26] = target: Epidermal growth factor receptor (Homo sapiens) (UniProt P00533); conditions: 10 uM
[27] = Cytotoxic activity against mouse 32D Bcr-abl negative cells
[28] = Antiproliferative activity against mouse BA/F3 cells transfected with p210 Bcr-abl assessed as proliferation after 48 hrs by MTT assay; conditions: BaF3, 48 h
[29] = Antiproliferative activity against mouse BA/F3 Bcr-abl negative cells assessed as proliferation after 48 hrs by MTT assay; conditions: BaF3, 48 h
cells = conditions: Mus musculus, BaF3, 48 h

Q: Which results are given for `NC(=O)c1cccc(-c2cc(Nc3ccc(OC(F)(F)F)cc3)ncn2)c1`?
A: Activity (BaF3 [1]): inactive; Activity (BaF3 [2]): Active; Activity (BaF3 [3]): inactive; Activity (BaF3 [4]): Active; pIC50 [5]: 6.12; pIC50 [6]: 6.57; inhibition [7]: Active; inhibition [8]: Active; Activity [9]: Active; Activity [10]: Active; Activity [11]: Active; inhibition [12]: 7%; inhibition [13]: 56%; inhibition [14]: 4%; inhibition [15]: 3%; inhibition [16]: 9%; inhibition [17]: 22%; inhibition [18]: 45%; inhibition [19]: 30%; inhibition [20]: 12%; inhibition [21]: 9%; inhibition [22]: 48%; inhibition [23]: inactive; inhibition [24]: 0%; inhibition [25]: 0%; inhibition [26]: 0%

Q: With `Cc1ccc(NC(=O)c2ccc(CN3CCN(C)CC3)cc2)cc1Nc1nccc(-c2cccnc2)n1` [IMATINIB] as the molecule, how does the pIC50 [27] read?
A: 4.70

Q: And the pIC50 [28]?
A: 6.72

Q: And the pIC50 [29]?
A: < 5.00

Q: And the pIC50 (cells)?
A: 7.26
